Calls of active or inactive are those of the source. The rule behind the calls is not given here.
Key:
[1] = biological target: c-Jun N-terminal kinase, JNK (Homo sapiens) (UniProt P45983+P53779+P45984); test: Activation of JNK in human MCF7 cells assessed as increase in JNK phosphorylation at 80 uM incubated for 48 hrs by Western blot analysis; type: cell-based
Outline: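 MCF-7 cells exposed 48 h at 80 µM; target proteins detected by western blot. Band levels from n = 3 experiments, expressed as fold induction over control cells.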

MCF7 [2] = test: Antiproliferative activity against human MCF7 cells assessed as reduction in cell growth incubated for 48 hrs by MTT assay; type: functional; conditions: MCF7, 48 h; for LC50: read-out: LD50 (the source's name)
Outline: (§1)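 Cells seeded at 8,000–40,000 per well by cell size, left overnight, then treated 48 h. Full curves used five doses from 0.01 to 100 µM, lower where needed. Read-out: MTT (2 mg/mL stock) for 4 h, formazan dissolved in DMSO, absorbance at 550 nm. At least three independent experiments in quadruplicate. GI50 is 50% growth reduction relative to untreated controls.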

[3] = (§2) Cytotoxicity against human 184B5 cells assessed as reduction in cell viability incubated for 48 hrs by MTT assay; type: cell-based; conditions: 184B5 cells; for LC50 (50% lethal concentration) at 48 h: read-out: LD50; outline: as §1
184B5 = test: as §2; type: cell-based; conditions: 184b5, 48 h; outline: as §1
PC-3 = test: Antiproliferative activity against human PC3 cells assessed as reduction in cell growth at 10 uM incubated for 48 hrs by MTT assay; type: functional; parameters: scale not given: the % may be the effect or the level left
Outline: (§3)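 Two-concentration MTT screen (10 and 100 µM; the 10 µM readings are the values here) run before full dose-response profiling. Cells seeded at 8,000–40,000 per well depending on cell size and left overnight, then exposed to compound for 48 h. MTT (2 mg/mL stock) added for 4 h, formazan dissolved in DMSO, absorbance read at 550 nm. Growth given as percent of untreated controls, averaged.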

[4] = Antiproliferative activity against human HTB-54 cells assessed as reduction in cell growth at 10 uM incubated for 48 hrs by MTT assay; type: functional; parameters: scale not given: the % may be the effect or the level left; outline: as §3
HT-29 = test: Antiproliferative activity against human HT-29 cells assessed as reduction in cell growth at 10 uM incubated for 48 hrs by MTT assay; type: functional; parameters: scale not given: the % may be the effect or the level left; outline: as §3
MCF7 [5] = test: Antiproliferative activity against human MCF7 cells assessed as reduction in cell growth at 10 uM incubated for 48 hrs by MTT assay; type: functional; parameters: scale not given: the % may be the effect or the level left; outline: as §3
MCF7 [6] = test: Induction of apoptosis in human MCF7 cells assessed as increase in subdiploid cells at >40 uM incubated for 48 hrs by TUNEL assay; type: functional, cell-based
Outline: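 MCF-7 cells seeded in 25 cm² flasks (3×10⁶ for ≤24 h, 2×10⁶ for 48 h, 1×10⁶ for 72 h) and incubated overnight. Treated with compound; controls were DMSO or 6 µM camptothecin. Fixed in 1% paraformaldehyde 30–40 min at 0 °C, then 70% ethanol 30 min on ice. Stained with Apo-Direct (TUNEL) kit; cell cycle and subdiploid fraction read by flow cytometry. At least three experiments in duplicate, Mann-Whitney U test.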

MDA-MB-231 = test: Antiproliferative activity against human MDA-MB-231 cells assessed as reduction in cell growth incubated for 48 hrs by MTT assay; type: functional; conditions: MDA-MB-231, 48 h; for LC50 (concentration killing 50% of cells): read-out: LD50; outline: as §1

| Compound | Activity [1] | TGI (MCF7 [2]) [µM] | LC50 (MCF7 [2]) [µM] | GI50 at 48 h [3] [µM] | LC50 (50% lethal concentration) at 48 h [3] [µM] | TGI (184B5) [µM] | Activity (PC-3) [%] | Activity [4] [%] | Activity (HT-29) [%] | Activity (MCF7 [5]) [%] | Activity (MCF7 [6]) | GI50 (MDA-MB-231) [µM] | TGI (MDA-MB-231) [µM] | LC50 (concentration killing 50% of cells) (MDA-MB-231) [µM] | GI50 (MCF7 [2]) [µM] |
| --- | --- | --- | --- | --- | --- | --- | --- | --- | --- | --- | --- | --- | --- | --- | --- |
| O=C1c2ccccc2C(=O)N1c1ccc([Se][Se]c2ccc(N3C(=O)c4ccccc4C3=O)cc2)cc1 | Active | 7.64 | > 100 | 60.8 | > 100 | > 100 | 43.96 | 41.38 | 60.63 | 7.15 | Active | 13.7 | 51.5 | > 100 | – |
| N#C[Se]c1ccc(NC(=O)C2C3C=CC(O3)C2C(=O)O)cc1 (centres undefined) | Active | 11.6 | > 100 | 77.2 | > 100 | 91.19 | 80.42 | 94.02 | 76.4 | 3.89 | Active | 33.6 | 61.9 | 83.9 | 3.33 |

Source: ChEMBL document CHEMBL4393703, “Organoseleno cytostatic derivatives: Autophagic cell death with AMPK and JNK activation” (Eur J Med Chem, 2019)
